Reference: ChEMBL document CHEMBL4118105, “High-Affinity Peptidomimetic Inhibitors of the DCN1-UBC12 Protein-Protein Interaction” (J Med Chem, 2018)
≈ marks a conversion by molar mass, not a printed value. Calls of active or inactive are those of the source. The rule behind the calls is not given here.

Assays:
DCN1-like protein 1 [1] = target: T1, DCN1-like protein 1 (Homo sapiens, UniProt Q96GG9); assay: Binding affinity to biotin labeled recombinant N-terminal His6-tagged human DCN1 (58 to 259 residues) expressed in Escherichia coli Rosetta2 cells assessed as association rate constant by biolayer interferometry analysis
Procedure, shortened: (§1)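 Biotinylated DCN1 (1:1 molar biotin reagent, 4 °C 2 h, dialysed) loaded on super streptavidin sensors from 10 μg/mL to 11−12 nm response; blocked streptavidin sensors as reference. Run at 30 °C, 1000 rpm, in PBS with 0.1% BSA, 0.01% Tween-20, 2% DMSO; 10 min baseline wash. kon/koff from 1:1 binding model fits; two independent experiments.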
Target sequence in this assay (Q96GG9 whole entry, looked up, the tested form may be a part): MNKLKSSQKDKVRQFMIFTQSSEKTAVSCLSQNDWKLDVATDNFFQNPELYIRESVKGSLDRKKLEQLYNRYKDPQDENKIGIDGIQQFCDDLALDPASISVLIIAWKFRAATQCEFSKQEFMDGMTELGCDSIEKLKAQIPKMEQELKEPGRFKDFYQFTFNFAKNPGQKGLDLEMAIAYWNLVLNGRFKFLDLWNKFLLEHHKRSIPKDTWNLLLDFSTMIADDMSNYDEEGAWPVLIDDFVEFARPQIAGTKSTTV

DCN1-like protein 1 [2] = target: T1, DCN1-like protein 1; assay: Inhibition of DCN1-mediated CUL4A neddylation in human H2170 cells at 0.1 to 10 uM after 16 hrs by Western blot analysis; assay type: cell-based
Procedure, shortened: (§2)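 H2170 cells exposed to compound for 16 h, then lysed in Triton X-100 or RIPA buffer with phosphatase inhibitors. Neddylated and unneddylated cullins, NRF2 and CDT1 read by Western blot on whole-cell lysate, with GAPDH as loading control.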
Target sequence in this assay (Q96GG9 whole entry, looked up, the tested form may be a part): as above

NCI-H2170 [3] = assay: Effect on DCN1 levels in human NCI-H2170 cells at 5 to 10 uM after 24 hrs by Western blot analysis; assay type: functional, cell-based
DCN1-like protein 1 [4] = target: T1, DCN1-like protein 1; assay: Inhibition of DCN1-mediated CUL1 neddylation in human H2170 cells at 10 uM after 16 hrs by Western blot analysis; assay type: cell-based; procedure, shortened: as §2
Target sequence in this assay (Q96GG9 whole entry, looked up, the tested form may be a part): as above

DCN1-like protein 1 [5] = target: T1, DCN1-like protein 1; assay: Inhibition of DCN1-mediated CUL4B neddylation in human H2170 cells at 0.1 to 10 uM after 16 hrs by Western blot analysis; assay type: cell-based; procedure, shortened: as §2
Target sequence in this assay (Q96GG9 whole entry, looked up, the tested form may be a part): as above

DCN1-like protein 1 [6] = target: T1, DCN1-like protein 1; assay: Inhibition of DCN1 interaction with UBC12 protein in human H2170 cell lysate after 24 hrs by immunoprecipitation assay
Procedure, shortened: (§3)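 Endogenous DCN1 pulled down from precleared lysates of treated cells with DCN1 antibody for 3 h, then protein A&G beads at 4 °C overnight with rotation. Beads washed three times in lysis buffer, complexes resolved by SDS−PAGE and immunoblotted.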
Target sequence in this assay (Q96GG9 whole entry, looked up, the tested form may be a part): as above

DCN1-like protein 1 [7] = target: T1, DCN1-like protein 1; assay: Inhibition of DCN1-mediated CUL5 neddylation in human H2170 cells at 0.1 to 10 uM after 16 hrs by Western blot analysis; assay type: cell-based; procedure, shortened: as §2
Target sequence in this assay (Q96GG9 whole entry, looked up, the tested form may be a part): as above

DCN1-like protein 1 [8] = target: T1, DCN1-like protein 1; assay: Inhibition of DCN1-mediated CUL3 neddylation in human SK-MES-1 cells up to 10 uM after 16 hrs by Western blot analysis; assay type: cell-based
DCN1-like protein 1 [9] = target: T1, DCN1-like protein 1; assay: Inhibition of DCN1-mediated CUL4A neddylation in human H2170 cells assessed as increase in CDT1 level at 0.1 to 10 uM after 16 hrs by Western blot analysis; assay type: cell-based; procedure, shortened: as §2
DCN1-like protein 1 [10] = target: T1, DCN1-like protein 1; assay: Stabilization of DCN1 in human H2170 cells incubated for 1 hr by cellular thermal shift assay; assay type: cell-based
Procedure, shortened: (§4)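 H2170 cells (5 × 10^5 per sample) given compound or DMSO for 1 h, washed three times in PBS, resuspended in PBS with protease inhibitor, and heated at 53 °C for 3 min. Three liquid-nitrogen freeze/thaw-on-ice cycles followed. DCN1 in the supernatant read by Western blot, with GAPDH as loading control.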

DCN1-like protein 1 [11] = target: T1, DCN1-like protein 1; assay: Inhibition of DCN1-mediated CUL3 neddylation in human H2170 cells after 16 hrs by Western blot analysis; assay type: cell-based; procedure, shortened: as §2
DCN1-like protein 1 [12] = target: T1, DCN1-like protein 1; assay: Inhibition of DCN1-mediated CUL3 neddylation in human H2170 cells assessed as increase in NRF2 level at 0.1 to 10 uM after 16 hrs by Western blot analysis; assay type: cell-based; procedure, shortened: as §2
[13] = Equilibrium aqueous solubility of the compound in phosphate buffer of pH 7.4 after 24 hrs by shake-flask method; assay type: physicochemical
Procedure, shortened: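 Excess solid was suspended in phosphate buffer pH 7.4, sonicated 30 min, then shaken 24 h at room temperature. Suspensions were centrifuged at 15 000 rpm for 15 min and filtered through 0.45 μm membranes. The saturated concentration was read by UV at each compound's absorption maximum, found by spectrum scan.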

DCN1-like protein 1 [14] = target: T1, DCN1-like protein 1; assay: Inhibition of DCN1-mediated CUL2 neddylation in human H2170 cells at 0.1 to 10 uM after 16 hrs by Western blot analysis; assay type: cell-based; procedure, shortened: as §2
DCN1-like protein 1 [15] = target: T1, DCN1-like protein 1; assay: Binding affinity to biotin labeled recombinant N-terminal His6-tagged human DCN1 (58 to 259 residues) expressed in Escherichia coli Rosetta2 cells by biolayer interferometry analysis
Procedure, shortened: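 Recombinant human DCN1 (58–259) was biotinylated at a 1:1 molar ratio in PBS for 2 h at 4 °C, dialyzed, then loaded on super streptavidin sensors from a 10 μg/mL solution. Blocked streptavidin sensors served as reference.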
Target sequence in this assay (Q96GG9 whole entry, the tested form may be a part): as the sequence (Q96GG9 whole entry, looked up, the tested form may be a part) above

NCI-H2170 [16] = assay: Effect on UBC12 levels in human NCI-H2170 cells at 5 to 10 uM after 24 hrs by Western blot analysis; assay type: functional, cell-based
DCN1-like protein 1 [17] = target: T1, DCN1-like protein 1; assay: Binding affinity to biotin labeled recombinant N-terminal His6-tagged human DCN1 (58 to 259 residues) expressed in Escherichia coli Rosetta2 cells assessed as dissociation rate constant by biolayer interferometry analysis; procedure, shortened: as §1
DCN1-like protein 1 [18] = target: T1, DCN1-like protein 1; assay: Inhibition of DCN1-mediated CUL5 neddylation in human H2170 cells at 10 uM after 16 hrs by Western blot analysis; assay type: cell-based; procedure, shortened: as §2
DCN1-like protein 1 [19] = target: T1, DCN1-like protein 1; assay: Inhibition of DCN1-mediated CUL2 neddylation in human H2170 cells at 10 uM after 16 hrs by Western blot analysis; assay type: cell-based; procedure, shortened: as §2
DCN1-like protein 1 [20] = target: T1, DCN1-like protein 1; assay: Inhibition of DCN1-mediated CUL3 neddylation in human SK-MES-1 cells at 10 uM after 16 hrs by Western blot analysis; assay type: cell-based
DCN1-like protein 1 [21] = target: T1, DCN1-like protein 1; assay: Inhibition of DCN1-mediated CUL3 neddylation in human H2170 cells at 10 uM after 16 hrs by Western blot analysis; assay type: cell-based; procedure, shortened: as §2
DCN1-like protein 1 [22] = target: T1, DCN1-like protein 1; assay: Stabilization of DCN1 in human H2170 cells at 10 uM incubated for 1 hr by cellular thermal shift assay; assay type: cell-based; procedure, shortened: as §4
DCN1-like protein 1 [23] = target: T1, DCN1-like protein 1; assay: Inhibition of DCN1 interaction with UBC12 protein in human H2170 cell lysate at 20 uM after 3 hrs by immunoprecipitation assay; procedure, shortened: as §3
DCN1-like protein 1 [24] = target: T1, DCN1-like protein 1; assay: Inhibition of DCN1-mediated CUL1 neddylation in human SK-MES-1 cells at 10 uM after 16 hrs by Western blot analysis; assay type: cell-based
DCN1-like protein 1 [25] = target: T1, DCN1-like protein 1; assay: Inhibition of DCN1-mediated CUL5 neddylation in human SK-MES-1 cells at 10 uM after 16 hrs by Western blot analysis; assay type: cell-based
DCN1-like protein 1 [26] = target: T1, DCN1-like protein 1; assay: Inhibition of DCN1-mediated CUL2 neddylation in human SK-MES-1 cells at 10 uM after 16 hrs by Western blot analysis; assay type: cell-based
DCN1-like protein 1 [27] = target: T1, DCN1-like protein 1; assay: Inhibition of DCN1-mediated CUL4B neddylation in human SK-MES-1 cells at 10 uM after 16 hrs by Western blot analysis; assay type: cell-based
DCN1-like protein 1 [28] = target: T1, DCN1-like protein 1; assay: Inhibition of DCN1-mediated CUL4A neddylation in human SK-MES-1 cells at 10 uM after 16 hrs by Western blot analysis; assay type: cell-based
DCN1-like protein 1 [29] = target: T1, DCN1-like protein 1; assay: Inhibition of DCN1-mediated CUL3 neddylation in human H2170 cells assessed as increase in NRF2 level at 10 uM after 16 hrs by Western blot analysis; assay type: cell-based; procedure, shortened: as §2
DCN1-like protein 1 [30] = target: T1, DCN1-like protein 1; assay: Inhibition of DCN1-mediated CUL4A neddylation in human H2170 cells at 10 uM after 16 hrs by Western blot analysis; assay type: cell-based; procedure, shortened: as §2
DCN1-like protein 1 [31] = target: T1, DCN1-like protein 1; assay: Inhibition of DCN1-mediated CUL4B neddylation in human H2170 cells at 10 uM after 16 hrs by Western blot analysis; assay type: cell-based; procedure, shortened: as §2

CCC(=O)N[C@@H](Cc1nc2ccc(Cl)cc2s1)C(=O)N[C@H](C(=O)N[C@@H](CCCCN)C(=O)N[C@@H]1CCOc2ccccc21)C1CCOCC1
K (DCN1-like protein 1 [1]): 2.9 ×10⁵ /M/s
inhibition (DCN1-like protein 1 [2]): inactive
Activity (NCI-H2170 [3]): inactive
inhibition (DCN1-like protein 1 [4]): Active
inhibition (DCN1-like protein 1 [5]): inactive
inhibition (DCN1-like protein 1 [6]): Dose-dependent effect
inhibition (DCN1-like protein 1 [7]): inactive
inhibition (DCN1-like protein 1 [8]): Active
inhibition (DCN1-like protein 1 [9]): inactive
Activity (DCN1-like protein 1 [10]): Dose-dependent effect
inhibition (DCN1-like protein 1 [11]): Dose-dependent effect
inhibition (DCN1-like protein 1 [12]): Active
solubility thermodynamic at 24 h [13]: 54 µM (≈ 38.5 µg/mL)
inhibition (DCN1-like protein 1 [14]): inactive
Kd (DCN1-like protein 1 [15]): 6.7 nM
Activity (NCI-H2170 [16]): inactive
K (DCN1-like protein 1 [17]): 2 ×10⁻³ /s

CCC(=O)N[C@@H](Cc1nc2ccc(Cl)cc2s1)C(=O)N[C@H](C(=O)N[C@@H](CCCCN)C(=O)N[C@@H]1CCOc2ccccc21)C1CCNCC1
K (DCN1-like protein 1 [1]): 2.4 ×10³ /M/s
inhibition (DCN1-like protein 1 [18]): inactive
inhibition (DCN1-like protein 1 [19]): inactive
inhibition (DCN1-like protein 1 [20]): inactive
inhibition (DCN1-like protein 1 [21]): inactive
Activity (DCN1-like protein 1 [22]): inactive
inhibition (DCN1-like protein 1 [4]): inactive
inhibition (DCN1-like protein 1 [23]): inactive
inhibition (DCN1-like protein 1 [24]): inactive
inhibition (DCN1-like protein 1 [25]): inactive
inhibition (DCN1-like protein 1 [26]): inactive
inhibition (DCN1-like protein 1 [27]): inactive
inhibition (DCN1-like protein 1 [28]): inactive
inhibition (DCN1-like protein 1 [29]): inactive
inhibition (DCN1-like protein 1 [30]): inactive
inhibition (DCN1-like protein 1 [31]): inactive
Kd (DCN1-like protein 1 [15]): 1470 nM
K (DCN1-like protein 1 [17]): 2.6 ×10⁻³ /s
